Active and inactive are the calls of the source.
What was measured:
[1] = tested on: PBMC; experiment: Induction of IFN-gamma secretion in human PBMC; assay type: functional, cell-based
How it was run: (§1)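 Human PBMCs (5×10^6/mL; 1×10^6 per well) were cultured 24 h with TLR9 agonist 5 µg/mL or TLR7/8 agonist 100 µg/mL, alone or with antagonist at 1:4. Compounds were dissolved in PBS. Supernatant cytokines were measured by Luminex human 25-plex bead assay. One representative donor of six.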

[2] = tested on: PBMC; experiment: Induction of MIG secretion in human PBMC; assay type: functional, cell-based; how it was run: as §1
[3] = molecular target: T1, Toll-like receptor 9 (Homo sapiens) (UniProt Q9NR96); experiment: Agonist activity at TLR9 in human PBMC assessed as NF-kappaB activation at 5 ug/mL; assay type: functional
T1 sequence (whole entry): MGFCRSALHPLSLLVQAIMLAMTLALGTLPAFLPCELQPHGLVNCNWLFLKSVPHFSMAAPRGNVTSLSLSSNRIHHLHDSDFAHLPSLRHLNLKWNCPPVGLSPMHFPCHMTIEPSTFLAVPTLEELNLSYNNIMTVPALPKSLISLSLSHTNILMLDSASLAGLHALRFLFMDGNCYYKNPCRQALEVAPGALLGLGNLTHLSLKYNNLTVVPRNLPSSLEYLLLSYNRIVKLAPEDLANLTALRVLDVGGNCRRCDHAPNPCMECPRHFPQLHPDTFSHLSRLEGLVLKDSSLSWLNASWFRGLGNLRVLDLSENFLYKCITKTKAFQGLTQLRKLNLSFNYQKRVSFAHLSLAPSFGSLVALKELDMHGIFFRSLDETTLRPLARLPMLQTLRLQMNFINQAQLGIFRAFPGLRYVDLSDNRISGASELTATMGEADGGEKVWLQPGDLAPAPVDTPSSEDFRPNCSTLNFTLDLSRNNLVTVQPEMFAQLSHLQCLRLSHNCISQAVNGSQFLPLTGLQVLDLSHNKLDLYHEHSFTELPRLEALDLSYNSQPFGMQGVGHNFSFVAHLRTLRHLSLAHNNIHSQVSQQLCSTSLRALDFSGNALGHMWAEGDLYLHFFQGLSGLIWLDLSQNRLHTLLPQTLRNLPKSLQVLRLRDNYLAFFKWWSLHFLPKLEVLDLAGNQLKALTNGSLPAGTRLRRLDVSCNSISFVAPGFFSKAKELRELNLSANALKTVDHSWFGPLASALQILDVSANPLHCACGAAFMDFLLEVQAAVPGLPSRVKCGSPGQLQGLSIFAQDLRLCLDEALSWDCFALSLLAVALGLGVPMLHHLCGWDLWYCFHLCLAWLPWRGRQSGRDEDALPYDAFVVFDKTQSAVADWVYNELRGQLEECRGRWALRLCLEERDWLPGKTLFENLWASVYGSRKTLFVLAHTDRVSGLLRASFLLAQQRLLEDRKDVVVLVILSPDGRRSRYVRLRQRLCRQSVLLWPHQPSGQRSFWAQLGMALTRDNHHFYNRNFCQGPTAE
How it was run: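 Human PBMCs from healthy-donor blood (Ficoll) plated at 1×10^7 cells/well, stimulated for 2 h. Nuclear extracts analysed for NF-κB binding by EMSA on native polyacrylamide gels with autoradiography. One representative donor of three.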

[4] = tested on: PBMC; experiment: Induction of TNFalpha secretion in human PBMC; assay type: functional, cell-based; how it was run: as §1
[5] = tested on: PBMC; experiment: Induction of MCP1 secretion in human PBMC; assay type: functional, cell-based; how it was run: as §1
[6] = tested on: PBMC; experiment: (§2) Induction of IP10 secretion in human PBMC; assay type: functional, cell-based; how it was run: as §1
[7] = tested on: PBMC; experiment: Induction of IL6 secretion in human PBMC; assay type: functional, cell-based; how it was run: as §1
[8] = tested on: PBMC; experiment: Induction of IFNalpha secretion in human PBMC; assay type: functional, cell-based; how it was run: as §1
[9] = tested on: PBMC; experiment: Induction of MIP1beta secretion in human PBMC; assay type: functional, cell-based; how it was run: as §1
[10] = tested on: PBMC; experiment: Induction of IL12 secretion in human PBMC; assay type: functional, cell-based; how it was run: as §1
[11] = tested on: PBMC; experiment: as §2; assay type: functional, cell-based; how it was run: as §1; remark: listed apart in the source

Measured: Activity

Cc1cn([C@H]2C[C@H](OP(=O)(S)OC[C@H]3O[C@@H](n4ccc(N)nc4=O)C[C@@H]3OP(=O)(S)OC[C@H]3O[C@@H](n4cc(C)c(=O)[nH]c4=O)C[C@@H]3OP(=O)(S)OC[C@H]3O[C@@H](n4cnc5c(=O)[nH]c(N)nc54)C[C@@H]3OP(=O)(S)OC[C@H]3O[C@@H](n4cc(C)c(=O)[nH]c4=O)C[C@@H]3OP(=O)(S)OC[C@H]3O[C@@H](n4ccc(N)nc4=O)C[C@@H]3OP(=O)(S)OC[C@H]3O[C@@H](n4ccc5c(N)ncnc54)C[C@@H]3OP(=O)(S)OC[C@H]3O[C@@H](n4cc(C)c(=O)[nH]c4=O)C[C@@H]3OP(=O)(S)OC[C@H]3O[C@@H](n4cc(C)c(=O)[nH]c4=O)C[C@@H]3OP(=O)(S)OC[C@H]3O[C@@H](n4ccc(N)nc4=O)C[C@@H]3OP(=O)(S)OC[C@H]3O[C@@H](n4cc(C)c(=O)[nH]c4=O)C[C@@H]3OP(=O)(S)OCC(O)COP(=O)(S)O[C@H]3C[C@H](n4cc(C)c(=O)[nH]c4=O)O[C@@H]3COP(=O)(S)O[C@H]3C[C@H](n4ccc(N)nc4=O)O[C@@H]3COP(=O)(S)O[C@H]3C[C@H](n4cc(C)c(=O)[nH]c4=O)O[C@@H]3COP(=O)(S)O[C@H]3C[C@H](n4cc(C)c(=O)[nH]c4=O)O[C@@H]3COP(=O)(S)O[C@H]3C[C@H](n4ccc5c(=O)[nH]c(N)nc54)O[C@@H]3COP(=O)(S)O[C@H]3C[C@H](n4ccc(N)nc4=O)O[C@@H]3COP(=O)(S)O[C@H]3C[C@H](n4cc(C)c(=O)[nH]c4=O)O[C@@H]3COP(=O)(S)O[C@H]3C[C@H](n4cnc5c(=O)[nH]c(N)nc54)O[C@@H]3COP(=O)(S)O[C@H]3C[C@H](n4cc(C)c(=O)[nH]c4=O)O[C@@H]3COP(=O)(S)O[C@H]3C[C@H](n4ccc(N)nc4=O)O[C@@H]3COP(=O)(S)O[C@H]3C[C@H](n4cc(C)c(=O)[nH]c4=O)O[C@@H]3CO)[C@@H](CO)O2)c(=O)[nH]c1=O (stereo partly specified)
active: all assays above

From ChEMBL document CHEMBL1140884, “Oligodeoxyribonucleotide-based antagonists for Toll-like receptors 7 and 9” (2009)
